Results from PMC5628144 (Phytotherapy research : PTR, 2017).
Values joined by “and” are separate entries in the source; they are usually repeats but may differ in a detail not shown here. Equal values may be shown once.

Experiments:
c-Met kinase = c-Met kinase (Homo sapiens, UniProt P08581); assay: Cell-free Z'-LYTE kinase assay, c-Met phosphorylation inhibition; format: biochemical; settings: for % c-Met Inhibition using Cell-Free assay (5 µM dose): single 5 µM dose; for IC50: read-out: c-Met phosphorylation inhibitory IC50, various doses
c-Met kinase, sequence (P08581 1078-1345 limits assumed): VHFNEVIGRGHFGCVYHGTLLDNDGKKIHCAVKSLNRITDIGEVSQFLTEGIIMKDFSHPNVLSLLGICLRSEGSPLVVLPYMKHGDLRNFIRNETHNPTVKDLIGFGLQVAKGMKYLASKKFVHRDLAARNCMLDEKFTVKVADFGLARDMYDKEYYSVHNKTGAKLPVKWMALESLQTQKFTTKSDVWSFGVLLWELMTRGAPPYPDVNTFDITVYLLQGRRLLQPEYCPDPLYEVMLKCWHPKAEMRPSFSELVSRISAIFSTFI
In short: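 Purified c-Met kinase domain, pre-phosphorylated in vitro, in a Z'-LYTE Tyr6 peptide kit. Reactions held kinase buffer, 200 µM ATP, 4 µM Tyr6 peptide, 2500 ng mL⁻¹ c-Met and test compound, run 1 h at rt. Protease development solution then added for 1 h. Read-out was the 445/520 nm fluorescence ratio. Screen at 5 µM, then various doses, N=3/dose. IC50 from non-linear regression.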

[1] = system: MDA-MB-231 breast cancer cells; assay: MTT cell proliferation assay, HGF-induced, MDA-MB-231; format: cell-based, human; settings: 48 h
In short: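 MDA-MB-231 cells were seeded at 1×10⁴/well (6 wells/group) in RPMI-1640 with 10% FBS overnight. They were PBS-washed and treated for 48 h at 37°C in serum-free RPMI with 40 ng/mL HGF and 10 or 40 µM test compound, or DMSO vehicle. MTT 1 mg mL⁻¹ for 4 h, DMSO solubilisation, A570. Cell number came from a standard curve, and % survival was taken relative to DMSO wells.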

MDA-MB-231 cells = assay: Wound-healing scratch assay; format: cell-based, human; settings: read-out: IC50, HGF-induced cell migration; WHA, MDA-MB-231, 24 h, 40 ng/mL HGF
In short: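 Scratch wounds were made with a pipette tip in overnight confluent MDA-MB-231 monolayers, then rinsed with PBS and RPMI. Test compound at various doses in serum-free medium with 40 ng/mL HGF, in triplicate, for 24 h. Cells were fixed and Giemsa-stained, and wound width measured at 0 and 24 h. % migration calculated against DMSO-treated wells, with IC50 by non-linear regression. Oleocanthal 10 µM was the positive control.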

[2] = system: MDA-MB-468 breast cancer cells; assay: MTT cell proliferation assay, HGF-induced, MDA-MB-468; format: cell-based, human; settings: MDA-MB-468, various doses
In short: (§1)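 MDA-MB-468, MCF-7 or BT-474 cells were seeded at 1×10⁴/well (6 wells/group) in RPMI-1640 with 10% FBS and left overnight at 37°C, 5% CO₂. After a PBS wash they got serum-free RPMI with 40 ng/mL HGF plus test compound at various doses, or DMSO (≤0.1%), for 48 h. MTT (1 mg mL⁻¹) for 4 h, formazan dissolved in DMSO, A570. IC50 by non-linear regression.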

[3] = system: MCF-7 breast cancer cells; assay: MTT cell proliferation assay, HGF-induced, MCF-7; format: cell-based, human; settings: MCF-7, various doses
In short: as §1

[4] = system: BT-474 breast cancer cells; assay: MTT cell proliferation assay, HGF-induced, BT-474; format: cell-based, human; settings: BT-474, various doses
In short: as §1

Compound | % c-Met Inhibition using Cell-Free assay (5 µM dose) (c-Met kinase) | % Survival Inhibition ([1]; 10 µM) | % Survival Inhibition ([1]; 40 µM) | IC50 (c-Met kinase) | IC50 (MDA-MB-231 cells) | HGF-induced proliferation [2] | HGF-induced proliferation [3] | HGF-induced proliferation [4]
6-O-α-L-(3″-O-trans-p-coumaroyl-4″-O-trans-caffeoyl)-rhamnopyrano-sylcatalpol [Compound 3] | 10.9% | 27% | 30% |  |  |  |  | 
C[C@@H]1O[C@@H](O[C@H]2[C@@H]3C=CO[C@@H](O[C@@H]4O[C@H](CO)[C@@H](O)[C@H](O)[C@H]4O)[C@@H]3[C@@]3(CO)O[C@@H]23)[C@H](O)[C@H](OC(=O)/C=C/c2ccc(O)cc2)[C@H]1OC(=O)/C=C/c1ccc(O)cc1 (relative stereo) [Compound 1, 6-O-α-L-(3″,4″-di-O-trans-p-coumaroyl) rhamnopyranosylcatalpol] | 0% |  | 26% |  |  |  |  | 
C[C@@H]1O[C@@H](OC(=O)/C=C/c2ccc(O)cc2)[C@H](OC(=O)/C=C/c2ccc(O)c(O)c2)[C@H](O)[C@H]1O (relative stereo) [Compound 9, 1-O-trans-p-coumaroyl-2-O-trans-caffeoyl-α-L-rhamnopyranose] |  | 50% and 51.3% | 80% and 79.3% | 2.5 µM | 0.98 µM | dose-dependent suppression | dose-dependent suppression | dose-dependent suppression
C[C@@H]1O[C@@H](OC(=O)/C=C/c2ccc(O)cc2)[C@H](O)[C@H](OC(=O)/C=C/c2ccc(O)c(O)c2)[C@H]1O (relative stereo) [Compound 10, 1-O-trans-p-coumaroyl-3-O-trans-caffeoyl-α-L-rhamnopyranose] | 38.8% | 28% and 28.2% | 49% and 49.2% | 12.7 µM | 8.1 µM |  |  | 
COc1ccc(C=CC(=O)OC2C(C)OC(OC3C4C=COC(OC5OC(CO)C(O)C(O)C5O)C4C4(CO)OC34)C(O)C2OC(=O)C=Cc2ccc(OC)cc2)cc1 [Compound 2, 6-O-α-L-(3″,4″-di-O-trans-p-methoxycinnamoyl)-rhamnopyranosylcatalpol] | 0% |  | 17% |  |  |  |  | 
COc1ccc(/C=C/C(=O)O[C@@H]2[C@@H](O)[C@@H](O)[C@H](O[C@H]3[C@@H]4C=CO[C@@H](O[C@@H]5O[C@H](CO)[C@@H](O)[C@H](O)[C@H]5O)[C@@H]4[C@@]4(CO)O[C@@H]34)O[C@H]2C)cc1 [Compound 8, 6-O-α-L-(4”-O-p-methoxycinnamoyl) rhamnopyranosylcatalpol] | 56.7% | 32% | 61% and 61.3% | 6.9 µM | 13.5 µM |  |  | 
premnoside B [Compound 6] | 0% | 10% | 13% |  |  |  |  | 
premnoside C [Compound 7] | 0% | 13% | 18% |  |  |  |  | 
premnoside E [Compound 4] | 0% |  | 7% |  |  |  |  | 
premnoside G [Compound 5] | 0% |  | 20% |  |  |  |  | 
